Test results: ChEMBL document CHEMBL2069181, “In vitro and in vivo trypanosomicidal activity of pyrazole-containing macrocyclic and macrobicyclic polyamines: their action on acute and chronic phases of Chagas disease” (J Med Chem, 2012)
Activity calls are given as the source filed them.

Tests used:
Trypanosoma cruzi [1] = assay: Trypanosomicidal activity against Trypanosoma cruzi SN3 epimastigote after 72 hrs by hemocytometric analysis; format: functional, organism-based; conditions: SN3, 72 h
In short: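 Exponential-phase SN3 epimastigotes (Grace's medium, 10% FBS, 28 °C) seeded at 5 × 10^4 parasites/well with compounds dissolved in MTL at 1, 10, 25, 50, 100 μM.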

Trypanosoma cruzi [2] = assay: Trypanosomicidal activity against Trypanosoma cruzi SN3 anexic amastigote after 48 hrs by hemocytometric analysis; format: functional, organism-based; conditions: SN3, 48 h
In short: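 Axenic amastigotes obtained from epimastigotes after 3 days in supplemented M199 (10% FCS, pH 5.4, 37 °C).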

Trypanosoma cruzi [3] = assay: Trypanosomicidal activity against Trypanosoma cruzi SN3 amastigote infected in Vero cells after 72 hrs by Giemsa staining method; format: functional, organism-based
In short: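 Vero cells seeded at 1 × 10^4/well on coverslips, grown 2 days, infected with metacyclic forms (10:1) for 24 h, washed, then treated at 1–100 μM for 72 h in RPMI/10% FBS. Amastigote reduction scored on methanol-fixed Giemsa-stained slides; four determinations; IC50.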

Vero = assay: Cytotoxicity against African green monkey Vero cells assessed as cell viability after 72 hrs by flow cytometric analysis; format: cell-based; conditions: Chlorocebus sabaeus
In short: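 Vero cells grown in RPMI with 10% inactivated FBS at 37 °C, 5% CO2, seeded at 1 × 10^5 cells/mL, grown 2 days, then exposed to 1–100 μM compound for 72 h. Viability measured by flow cytometry; IC50 by linear regression.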

[4] = Selectivity index, ratio of IC50 for Vero cells to IC50 for Trypanosoma cruzi epimastigote; format: toxicity, cell-based; conditions: monkey, Vero cells versus Trypanosoma cruzi epimastigotes; read-out: Ratio IC50
[5] = Selectivity index, ratio of IC50 for Vero cells to IC50 for Trypanosoma cruzi anexic amastigote; format: toxicity, cell-based; conditions: monkey, Vero cells versus Trypanosoma cruzi axenic amastigotes; read-out: Ratio IC50
[6] = Selectivity index, ratio of IC50 for Vero cells to IC50 for Trypanosoma cruzi intracellular amastigote infected in Vero cells; format: toxicity, cell-based; conditions: monkey; read-out: Ratio IC50
Trypanosoma cruzi [7] = assay: Trypanosomicidal activity against Trypanosoma cruzi infected in Vero cells assessed as reduction in rate of infection after 10 days by Giemsa staining method; format: functional; parameters: scale not given: the % may be the effect or the level left
In short: (§1)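 Vero cells infected with metacyclic forms (10:1); compounds at IC25 added at infection for 12 h at 37 °C, then washed out and cultures grown 10 days with medium renewed every 48 h. Infected cells and amastigotes per cell counted in >100 host cells on Giemsa-stained slides; trypomastigotes in medium counted; mean of four determinations.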

Trypanosoma cruzi [8] = assay: Trypanosomicidal activity against Trypanosoma cruzi infected in Vero cells assessed as reduction in amastigotes per infected Vero cells after 6 days by Giemsa staining method; format: functional; parameters: scale not given: the % may be the effect or the level left
Trypanosoma cruzi [9] = assay: Trypanosomicidal activity against Trypanosoma cruzi infected in Vero cells assessed as reduction in trypomastigotes in culture medium after 10 days by Giemsa staining method; format: functional; parameters: scale not given: the % may be the effect or the level left; in short: as §1
[10] = Inhibition of Trypanosoma cruzi epimastigotes Fe-SOD by NBT reduction assay
In short: (§2)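 Enzyme from epimastigotes grown without FBS (excreted Fe-SOD), sonicated in STE buffer pH 7.8, centrifuged, supernatant protein by Bradford; human erythrocyte CuZn-SOD for comparison. NBT reduction by superoxide (Beyer–Fridovich): methionine, NBT, Triton X-100, riboflavin, homogenate plus compound; A560 read before and after 10 min UV illumination with stirring. Five separate determinations; Newman–Keuls test against control.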

Mus musculus [11] = assay: Toxicity in BALB/c mouse liver infected with Trypanosoma cruzi assessed as granulomas with limphocitic infiltration at 5 mg/kg, ip after 120 days postinfection by Histopathological analysis; format: organism-based; parameters: dose 5 mg/kg, route intraperitoneal; conditions: in vivo, 2880 h
In short: (§3)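 Livers removed at 120 days postinfection, fixed in 10% buffered formalin, paraffin-embedded, 4–5 μm sections stained with H&E and Masson's trichrome. Blinded scoring of at least 30 fields per slide, 0 (none) to 5 (severe).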

Mus musculus [12] = assay: Toxicity in BALB/c mouse liver infected with Trypanosoma cruzi assessed as delocalized hepatic destruction at 5 mg/kg, ip after 120 days postinfection by Histopathological analysis; format: organism-based; parameters: dose 5 mg/kg, route intraperitoneal; conditions: in vivo, 2880 h; in short: as §3
Mus musculus [13] = assay: Toxicity in BALB/c mouse liver infected with Trypanosoma cruzi assessed as blood vessels with thickened walls at 5 mg/kg, ip after 120 days postinfection by Histopathological analysis; format: organism-based, Blood vessel; parameters: dose 5 mg/kg, route intraperitoneal; conditions: in vivo, 2880 h; in short: as §3
Mus musculus [14] = assay: Toxicity in BALB/c mouse liver infected with Trypanosoma cruzi assessed as lymphocytic infiltrations in portal tracts at 5 mg/kg, ip after 120 days postinfection Histopathological analysis; format: organism-based; parameters: dose 5 mg/kg, route intraperitoneal; conditions: in vivo, 2880 h; in short: as §3
Mus musculus [15] = assay: Toxicity in BALB/c mouse liver infected with Trypanosoma cruzi assessed as intestinal hemorrhage at 5 mg/kg, ip after 120 days postinfection by Histopathological analysis; format: organism-based; parameters: dose 5 mg/kg, route intraperitoneal; conditions: in vivo, 2880 h; in short: as §3
Mus musculus [16] = assay: Toxicity in BALB/c mouse liver infected with Trypanosoma cruzi assessed as hepatic destruction in portal tracts at 5 mg/kg, ip after 120 days postinfection by Histopathological analysis; format: organism-based; parameters: dose 5 mg/kg, route intraperitoneal; conditions: in vivo, 2880 h; in short: as §3
Mus musculus [17] = assay: Toxicity in BALB/c mouse liver infected with Trypanosoma cruzi assessed as necrotic cells in portal tracts at 5 mg/kg, ip after 120 days postinfection by Histopathological analysis; format: organism-based; parameters: dose 5 mg/kg, route intraperitoneal; conditions: in vivo, 2880 h; in short: as §3
Trypanosoma cruzi [18] = assay: Trypanosomicidal activity against Trypanosoma cruzi epimastigotes assessed as intense vacuolization of protozoan cells by TEM analysis; format: functional, organism-based
Trypanosoma cruzi [19] = assay: Trypanosomicidal activity against Trypanosoma cruzi epimastigotes assessed as reservosomes in cytoplasm by TEM analysis; format: functional, organism-based
Trypanosoma cruzi [20] = assay: Trypanosomicidal activity against Trypanosoma cruzi epimastigotes assessed as altered nucleus by TEM analysis; format: functional, organism-based
Trypanosoma cruzi [21] = assay: Inhibition of Trypanosoma cruzi epimastigotes Fe-SOD at 50 ug/ml by NBT reduction assay; in short: as §2
Trypanosoma cruzi [22] = assay: Inhibition of Trypanosoma cruzi epimastigotes Fe-SOD at 25 ug/ml by NBT reduction assay; in short: as §2
Trypanosoma cruzi [23] = assay: Inhibition of Trypanosoma cruzi epimastigotes Fe-SOD at 10 ug/ml by NBT reduction assay; in short: as §2
Trypanosoma cruzi [24] = assay: Antitrypanosomal activity against Trypanosoma cruzi infected in BALB/c mouse assessed as reduction in parasitemia at 1 mg/kg, ip dosed for 5 days measured on day 30 post infection; format: functional; parameters: scale not given: the % may be the effect or the level left; conditions: route intraperitoneal
In short: (§4)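 Female BALB/c mice infected with trypomastigotes, dosed ip at 1 mg/kg/day on days 5–10 postinfection; vehicle controls. Mandibular vein blood (5 μL) diluted in citrate/lysis buffer pH 7.2; parasites counted under immersion objective every 2 days from day 5 to 30, as parasites/mL.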

Trypanosoma cruzi [25] = assay: Antitrypanosomal activity against Trypanosoma cruzi infected in BALB/c mouse assessed as reduction in trypomastigotes at 1 mg/kg, ip dosed for 5 days measured on day 14 post infection; format: functional, organism-based; parameters: dose 1 mg/kg; in short: as §4
Trypanosoma cruzi [26] = assay: Antitrypanosomal activity against Trypanosoma cruzi infected in BALB/c mouse assessed as reduction in anti-organism antibody at 1 mg/kg, ip dosed for 5 days measured on day 40 to 120 post infection; format: functional, organism-based; parameters: dose 1 mg/kg
In short: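 Infected female BALB/c mice given 1 mg/kg/day ip for 5 days. Serum (1:50 in PBS) on days 40 and 120 tested by ELISA against excreted epimastigote Fe-SOD antigen; absorbance 490 nm, cutoff = negative-control mean + 3 SD; change is day-120 minus day-40 absorbance.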

Trypanosoma cruzi [27] = assay: Trypanosomicidal activity against Trypanosoma cruzi epimastigotes assessed as inhibition of succinate metabolite excretion after 96 hrs by NMR analysis; format: functional
In short: (§5)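 Epimastigotes (5 × 10^5 cells/mL) exposed to IC25 of compound for 96 h at 28 °C; supernatant after centrifugation analysed by 1H NMR with DSS reference, compared against untreated cultures.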

Trypanosoma cruzi [28] = assay: Trypanosomicidal activity against Trypanosoma cruzi epimastigotes assessed as inhibition of acetate metabolite excretion after 96 hrs by NMR analysis; format: functional; in short: as §5
Trypanosoma cruzi [29] = assay: Trypanosomicidal activity against Trypanosoma cruzi epimastigotes assessed as inhibition of L-lactate metabolite excretion after 96 hrs by NMR analysis; format: functional; in short: as §5
[30] = Selectivity ratio of IC50 for Trypanosoma cruzi epimastigotes Fe-SOD to IC50 for human erythrocyte Cu-Zn SOD
[31] = biological target: Superoxide dismutase [Cu-Zn], SOD1 (Homo sapiens) (UniProt P00441); assay: Activity of human erythrocyte Cu-Zn SOD by NBT reduction assay
Trypanosoma cruzi [32] = assay: Trypanosomicidal activity against Trypanosoma cruzi epimastigotes assessed as very electron dense protozoan cells by TEM analysis; format: functional, organism-based
Trypanosoma cruzi [33] = assay: Trypanosomicidal activity against Trypanosoma cruzi epimastigotes assessed as distorted shape of protozoan cells by TEM analysis; format: functional, organism-based
Trypanosoma cruzi [34] = assay: Antitrypanosomal activity against Trypanosoma cruzi infected in BALB/c mouse assessed as survival rate at 1 mg/kg, ip dosed for 5 days; format: functional; conditions: 120 h, route intraperitoneal
In short: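 Female BALB/c mice were infected with trypomastigotes of T. cruzi SN3 strain (Colombian R. prolixus isolate). Dosing was ip at 1 mg/kg/day for 5 consecutive days, on days 5–10 postinfection. Controls were infected mice given vehicle only, plus uninfected groups. Mortality was followed over the acute phase (first 30 days) and the chronic phase (days 40–120 postinfection).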

Chain of Superoxide dismutase [Cu-Zn], SOD1 (Homo sapiens) (P00441 whole entry, looked up): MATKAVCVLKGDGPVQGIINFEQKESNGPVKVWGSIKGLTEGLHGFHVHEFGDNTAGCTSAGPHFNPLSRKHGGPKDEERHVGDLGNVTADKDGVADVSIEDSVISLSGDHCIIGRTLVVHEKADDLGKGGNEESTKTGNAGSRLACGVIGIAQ

Row | Compound | IC50 (Trypanosoma cruzi [1]) [µM] | IC50 (Trypanosoma cruzi [2]) [µM] | IC50 (Trypanosoma cruzi [3]) [µM] | IC50 (Vero) [µM] | selectivity ratio [4] | selectivity ratio [5] | selectivity ratio [6] | Activity (Trypanosoma cruzi [7]) [%] | Activity (Trypanosoma cruzi [8]) [%] | Activity (Trypanosoma cruzi [9]) [%] | Activity (Mus musculus [11]) | Activity (Mus musculus [12]) | Activity (Mus musculus [13]) | Activity (Mus musculus [14]) | Activity (Mus musculus [15]) | Activity (Mus musculus [16]) | Activity (Mus musculus [17]) | Activity (Trypanosoma cruzi [24]) [%] | Activity (Trypanosoma cruzi [26]) | inhibition (INH) (Trypanosoma cruzi [28]) [%] | other results
1 | Cl.Cn1nc2cc1CNCCNCCNCc1cc(n(C)n1)CNCCNCCNC2 | 1.3 | 8.8 | 6.5 | 178 | 137 | 20.3 | 27.5 | 80 | 42 | 64 | Non-toxic | Non-toxic | Toxic | Non-toxic | Non-toxic | Non-toxic | Non-toxic | 39 | Active | 15 | IC50 [10]: 4.2 µM; Activity (Trypanosoma cruzi [18]): Active; Activity (Trypanosoma cruzi [19]): Active; Activity (Trypanosoma cruzi [20]): Active; inhibition (Trypanosoma cruzi [21]): 98%; inhibition (Trypanosoma cruzi [22]): 70%; inhibition (Trypanosoma cruzi [23]): 75%; Activity (Trypanosoma cruzi [25]): Active; inhibition (INH) (Trypanosoma cruzi [27]): 70%; inhibition (INH) (Trypanosoma cruzi [29]): 58%; Ratio IC50 [30]: 23; Activity [31]: 23.4 U/mg
2 | Cl.c1c2n[nH]c1CNCCN1CCNCc3cc(n[nH]3)CNCCN(CCNC2)CCNCc2cc([nH]n2)CNCC1 | 1.3 | 7.2 | 6.2 | 149 | 115 | 20.7 | 24 | 74 | 50 | 70 | Non-toxic | Non-toxic | Non-toxic | Non-toxic | Non-toxic | Toxic | Non-toxic | 53 | Active | 22 | IC50 [10]: 30.8 µM; Activity (Trypanosoma cruzi [18]): Active; Activity (Trypanosoma cruzi [32]): Active; Activity (Trypanosoma cruzi [33]): Active; inhibition (Trypanosoma cruzi [21]): 98%; inhibition (Trypanosoma cruzi [22]): 70%; Activity (Trypanosoma cruzi [25]): Active; inhibition (INH) (Trypanosoma cruzi [27]): 7%; Activity [31]: 23.4 U/mg
3 | O=C(Cn1ccnc1[N+](=O)[O-])NCc1ccccc1 [BENZNIDAZOLE] |  | 18.9 | 23.3 |  |  |  |  | 23 | 13 | 46 | Toxic | Toxic | Non-toxic | Non-toxic | Toxic | Toxic | Toxic | 26 | Active | -6 | survival at 1 mg/kg (Trypanosoma cruzi [34]): 80%
